The assay concerns sperm–egg plasma membrane adhesion and fusion (zona-free eggs, acrosome-reacted sperm). Description: In vitro sperm–egg adhesion and fusion assay with active site peptides. The format is cell-based, mouse. Conditions: peptide 500 μM, Fig. 2, FI and FR taken together. The procedure, abridged:
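Mice superovulated with 10 IU PMSG and 5 IU hCG 48 h apart. Metaphase II eggs collected ~12 h post-hCG, cumulus removed with hyaluronidase, zonae with chymotrypsin, then DAPI-preloaded. Peptide added 30 min before capacitated, acrosome-reacted sperm (2–4 × 10^4/ml final) and present throughout. Coincubated 30 min, 37 °C, 5% CO2, Whittingham's/3% BSA. Scored sperm bound/egg, FI and FR; 43–82 eggs per peptide.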

Entries after “also recorded” stand apart in the source; their conditions may differ.

For SVDECDLL [ADAM 5 peptide], the “inhibition of sperm–egg binding and fusion (stated jointly)” value was “essentially no inhibition; also recorded: did not inhibit”.

These data come from article PMC2139869 (The Journal of Cell Biology, 1997).
